Measurements published in ChEMBL document CHEMBL2040713, “Finger-loop inhibitors of the HCV NS5b polymerase. Part 1: Discovery and optimization of novel 1,6- and 2,6-macrocyclic indole series” (Bioorg Med Chem Lett, 2012).

How the values were obtained:
[1] = Inhibition of purified HCV NS5B Cdelta21 polymerase; parameters: species or system Hepacivirus hominis
Hepatitis C virus = test: Antiviral activity against HCV infected in human […] cells assessed as inhibition of viral RNA replication; format: functional, organism-based, Hepacivirus hominis
Summary of the method: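 Replicon assay: subgenomic HCV RNA replication in Huh-7 cells carrying a bicistronic expression construct. Inhibition expressed as EC50.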

[2] = Half life in Sprague-Dawley rat at 2 mg/kg, iv and 10 mg/kg, po; format: ADME, organism-based; settings: in vivo
Summary of the method: (§1)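 Sprague–Dawley rats, single dose. IV arm at 2 mg/kg in PEG400/saline (70:30), with plasma kinetics determined. Oral arm at 10 mg/kg in PEG400 containing 2% Vitamin E TPGS, compared against the iv data.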

[3] = Drug metabolism in human liver microsomes at 5 uM after 15 mins; format: ADME, Microsome; settings: read-out: Drug metabolism
[4] = Ratio of drug level in liver to plasma in Sprague-Dawley rat at 2 mg/kg, iv and 10 mg/kg, po after 7 hrs; format: ADME, organism-based
Summary of the method: (§2)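 Sprague–Dawley rats given 2 mg/kg iv in PEG400/saline (70:30) or 10 mg/kg po in PEG400 with 2% Vitamin E TPGS. Liver concentration (ng/g) measured 7 h post dose. Liver-to-plasma ratio taken at the same time.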

[5] = Drug level in Sprague-Dawley rat liver at 2 mg/kg, iv and 10 mg/kg, po after 7 hrs; format: ADME, organism-based; settings: read-out: Drug uptake; summary of the method: as §2
[6] = Clearance in Sprague-Dawley rat at 2 mg/kg, iv and 10 mg/kg, po; format: ADME, organism-based; settings: in vivo; summary of the method: as §1
[7] = Volume of distribution at steady state in Sprague-Dawley rat at 2 mg/kg, iv and 10 mg/kg, po; format: ADME, organism-based; settings: in vivo, read-out: Vdss; summary of the method: as §1
[8] = Oral bioavailability in Sprague-Dawley rat at 10 mg/kg; format: ADME, organism-based; settings: in vivo; summary of the method: as §1
[9] = Drug metabolism in rat liver microsomes at 5 uM after 15 mins; format: ADME, Microsome; settings: read-out: Drug metabolism
Liver microsomes = test: Metabolic stability in human liver microsomes assessed as glutathione conjugates formation at 40 uM in presence of glutathione; format: ADME, Microsome
Summary of the method: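 Human liver microsomes (1 mg/mL protein) in 100 mM KPi, pH 7.4, with 5 mM MgCl2, 1 mM EDTA and 2 mM NADPH. Trapping agent was 2 mM GSH, or a GSH/stable-label GSH mix (1 mM/1 mM). Compound at 40 µM final, added from a 20 mM stock. Read-out was glutathione conjugate formation.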

[10] = Efflux ratio of compound permeability in human Caco2 cells; format: ADME, cell-based; settings: Caco-2
[11] = Apparent permeability from apical to basolateral side of human Caco2 cells; format: ADME, cell-based; settings: Caco-2

Row | IC50 [1] | EC50 (Hepatitis C virus) | metabolised at 0.25 h, 5 µM [3] | metabolised at 0.25 h, 5 µM [9] | SMILES | also measured
1 | 110 nM | 1580 nM |  |  | CN1CCCCNC(=O)Cn2c(-c3ccoc3)c(C3CCCCC3)c3ccc(cc32)C(=O)NS1(=O)=O | 
2 | 180 nM | 1760 nM |  |  | COc1ccc(-c2c(C3CCCCC3)c3ccc4cc3n2CC(=O)NCCCCN(C)S(=O)(=O)NC4=O)cc1 | 
3 | 440 nM | 3470 nM |  |  | COc1ccc(-c2c(C3CCCCC3)c3ccc4cc3n2CC(=O)NCCN(C)CCNS(=O)(=O)NC4=O)cc1 | 
4 |  | 3500 nM |  |  | COc1ccc(-c2c(C3CCCCC3)c3ccc4cc3n2CC(=O)NN(C)CCN2CCN(CC2)S(=O)(=O)NC4=O)cc1 | 
5 |  | 350 nM |  |  | COc1ccc(-c2c(C3CCCCC3)c3ccc4cc3n2CC(=O)NCCCCCN(C)S(=O)(=O)NC4=O)cc1 | 
6 | 190 nM | 590 nM |  |  | CN1CCCCCNC(=O)Cn2c(-c3ccc(Cl)cc3)c(C3CCCCC3)c3ccc(cc32)C(=O)NS1(=O)=O | 
7 |  | 430 nM |  |  | CN1CCCCCNC(=O)Cn2c(-c3ccccc3)c(C3CCCCC3)c3ccc(cc32)C(=O)NS1(=O)=O | 
8 |  | 530 nM |  |  | CN1CCCCN(C)S(=O)(=O)NC(=O)c2ccc3c(C4CCCCC4)c(-c4ccc(Cl)cc4)n(c3c2)CC1=O | 
9 | 1900 nM | 7560 nM |  |  | CN1CCCCNC(=O)COc2ccccc2-c2c(C3CCCCC3)c3ccc(cc3n2C)C(=O)NS1(=O)=O | 
10 | 97 nM | 310 nM | 92% | 60% | CN1CCCCN(C)S(=O)(=O)NC(=O)c2ccc3c(C4CCCCC4)c(n(C)c3c2)-c2ccccc2OCC1=O | half-life [2]: 18 min; Kp at 7 h [4]: 99; concentration at 7 h [5]: 1520 ng/g; clearance [6]: 128 mL/min/kg; Vd [7]: 2.6 L/kg; bioavailability [8]: 9%
11 | 54 nM | 170 nM | 96% | 64% | COc1ccc2c(c1)OCC(=O)N(C)CCCCN(C)S(=O)(=O)NC(=O)c1ccc3c(C4CCCCC4)c-2n(C)c3c1 | 
12 | 33 nM | 180 nM | 71% | 44% | CN1CCCCCNC(=O)COc2ccccc2-c2c(C3CCCCC3)c3ccc(cc3n2C)C(=O)NS1(=O)=O | 
13 | 88 nM | 680 nM | 59% | 56% | CN1CCCCCNC(=O)COc2ccc(F)cc2-c2c(C3CCCCC3)c3ccc(cc3n2C)C(=O)NS1(=O)=O | 
14 | 110 nM | 460 nM | 81% | 58% | CN1CCCCCNC(=O)COc2cc(F)ccc2-c2c(C3CCCCC3)c3ccc(cc3n2C)C(=O)NS1(=O)=O | 
15 | 56 nM | 150 nM | 69% | 52% | COc1ccc2c(c1)OCC(=O)N(C)CCOCCN(C)S(=O)(=O)NC(=O)c1ccc3c(C4CCCCC4)c-2n(C)c3c1 | 
16 | 110 nM | 190 nM | 65% | 50% | CN1CCOCCN(C)S(=O)(=O)NC(=O)c2ccc3c(C4CCCCC4)c(n(C)c3c2)-c2ccccc2OCC1=O | half-life [2]: 60 min; Kp at 7 h [4]: 64; Stability (Liver microsomes): Stable; concentration at 7 h [5]: 1720 ng/g; clearance [6]: 115 mL/min/kg; Vd [7]: 7 L/kg; bioavailability [8]: 14%
17 | 1660 nM | 11900 nM | 64% | 35% | CC(C)n1c2c(C3CCCCC3)c3ccc(cc31)C(=O)NS(=O)(=O)N(C)CCOCCN(C)C(=O)COc1ccccc1-2 | 
18 | 1490 nM | 15700 nM | 74% | 40% | CN1CCOCCN(C)S(=O)(=O)NC(=O)c2ccc3c(C4CCCCC4)c(n(C4CCCC4)c3c2)-c2ccccc2OCC1=O | 
19 | 2200 nM | 3400 nM | > 95% | > 95% | O=C1Cn2c(-c3ccoc3)c(C3CCCCC3)c3ccc(cc32)C(=O)NCC/C=C/CCN1 | 
20 | 9500 nM | 4300 nM | > 95% | > 95% | O=C1Cn2c(-c3ccoc3)c(C3CCCCC3)c3ccc(cc32)C(=O)NCCCCCCN1 | 
21 |  | 2600 nM | > 95% | > 95% | O=C1Cn2c(-c3ccoc3)c(C3CCCCC3)c3ccc(cc32)C(=O)NCC/C=C/CCCN1 | 
22 |  | 7500 nM |  |  | O=C1Cn2c(-c3ccoc3)c(C3CCCCC3)c3ccc(cc32)C(=O)NS(=O)(=O)C/C=C/CCN1 | efflux ratio [10]: > 25; Papp A→B [11]: < 1 ×10⁻⁶ cm/s
23 |  | 720 nM |  |  | CN1C/C=C/CCNC(=O)Cn2c(-c3ccoc3)c(C3CCCCC3)c3ccc(cc32)C(=O)NS1(=O)=O | 
24 |  | 790 nM | 67% | 63% | CN1CCCCCNC(=O)Cn2c(-c3ccoc3)c(C3CCCCC3)c3ccc(cc32)C(=O)NS1(=O)=O | half-life [2]: 24 min; Kp at 7 h [4]: 150; concentration at 7 h [5]: 3740 ng/g; clearance [6]: 123 mL/min/kg; Vd [7]: 2.4 L/kg; bioavailability [8]: 40%

Row | SMILES | IC50 [1] | EC50 (Hepatitis C virus) | metabolised at 0.25 h, 5 µM [3] | metabolised at 0.25 h, 5 µM [9] | also measured
25 | CN1CCN2CCN(CC2)C(=O)COc2ccccc2-c2c(C3CCCCC3)c3ccc(cc3n2C)C(=O)NS1(=O)=O | 140 nM | 240 nM | 56% | 35% | 
